According to ChEMBL document CHEMBL1122134, “Antimalarials. 14. 5-(aryloxy)-4-methylprimaquine analogues. A highly effective series of blood and tissue schizonticidal agents” (1982):

Tests used:
Plasmodium cynomolgi [1] = assay: Cures in sporozoite-induced Plasmodium cynomolgi infected Rhesus monkeys (Macaca mulatta) on 0.316 mg/kg/day peroral dose after 7 days, n=2; assay type: functional; conditions: route oral
Mus musculus [2] = assay: Number of cures out of five mice (Mus musculus) infected with Plasmodium berghei at 80 mg/kg(X 1) subcutaneous administration
Mus musculus [3] = assay: Number of cures out of five mice (Mus musculus) infected with Plasmodium berghei at 160 mg/kg(X 1) subcutaneous administration
Mus musculus [4] = assay: Suppressive antimalarial activity against Plasmodium berghei in Rane mice (Mus musculus) test (five mice (Mus musculus)) 10 mg/kg(X 1); assay type: functional
Summary of the method: (§1)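 Mice infected with Plasmodium berghei; five mice per dose. A single subcutaneous dose (mg/kg, ×1) was given 72 h after infection. Activity was scored as the increase in mean survival time over infected controls, with an increase of at least 100% counted as active. Cures are mice surviving at 60 days postinfection. Deaths attributed to the drug were scored as toxic.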

Mus musculus [5] = assay: Number of cures out of five mice (Mus musculus) infected with Plasmodium berghei at 40 mg/kg(X 1) subcutaneous administration
Mus musculus [6] = assay: Number of animals found toxic out of five mice (Mus musculus) infected with Plasmodium berghei at 320 mg/kg(X 1) subcutaneous administration
Mus musculus [7] = assay: Number of cures out of five mice (Mus musculus) infected with Plasmodium berghei at 20 mg/kg(X 1) subcutaneous administration
Mus musculus [8] = assay: Number of cures out of five mice (Mus musculus) infected with Plasmodium berghei at 640 mg/kg(X 1) subcutaneous administration
Plasmodium cynomolgi [9] = assay: Cures in sporozoite-induced Plasmodium cynomolgi infected Rhesus monkeys (Macaca mulatta) at 1 mg/kg/day (x 7) peroral dose; n=3; assay type: functional; conditions: route oral
Mus musculus [10] = assay: Suppressive antimalarial activity against Plasmodium berghei in Rane mice (Mus musculus) test (five mice (Mus musculus)) at a dose of 5 mg/kg(X 1); assay type: functional; summary of the method: as §1
Plasmodium cynomolgi [11] = assay: Cures in sporozoite-induced Plasmodium cynomolgi infected Rhesus monkeys (Macaca mulatta) on 0.1 mg/kg/day peroral dose after 7 days, n=2; assay type: functional; conditions: route oral
[12] = Molar primaquine Index value of compound was determined; assay type: functional
Mus musculus [13] = assay: Number of cures out of five mice (Mus musculus) infected with Plasmodium berghei at 320 mg/kg(X 1) subcutaneous administration
Mus musculus [14] = assay: Suppressive antimalarial activity against Plasmodium berghei in Rane mice (Mus musculus) test (five mice (Mus musculus))80 mg/kg (X 1); assay type: functional; summary of the method: as §1
Mus musculus [15] = assay: Suppressive antimalarial activity against Plasmodium berghei in Rane mice (Mus musculus) test (five mice (Mus musculus)) at a dose of 160 mg/kg (X 1); assay type: functional; summary of the method: as §1
Plasmodium cynomolgi [16] = assay: Cures in sporozoite-induced Plasmodium cynomolgi infected Rhesus monkeys (Macaca mulatta) on 1 mg/kg/day peroral dose after 7 days, n=2; assay type: functional; conditions: route oral
Mus musculus [17] = assay: Number of animals found toxic out of five mice (Mus musculus) infected with Plasmodium berghei at 640 mg/kg(X 1) subcutaneous administration
Mus musculus [18] = assay: Suppressive antimalarial activity against Plasmodium berghei in Rane mice (Mus musculus) test (five mice (Mus musculus)) 40 mg/kg (X 1); assay type: functional; summary of the method: as §1
Mus musculus [19] = assay: Suppressive antimalarial activity against Plasmodium berghei in Rane mice (Mus musculus) test (five mice (Mus musculus)) 20 mg/kg (X 1); assay type: functional; summary of the method: as §1
Mus musculus [20] = assay: Number of animals found toxic out of five mice (Mus musculus) infected with Plasmodium berghei at 160 mg/kg(X 1)subcutaneous administration
Plasmodium cynomolgi [21] = assay: Cures in sporozoite-induced Plasmodium cynomolgi infected Rhesus monkeys (Macaca mulatta) on 1.3 mg/kg/day peroral dose after 7 days, n=6; assay type: functional; conditions: route oral
Plasmodium cynomolgi [22] = assay: Cures in sporozoite-induced Plasmodium cynomolgi infected Rhesus monkeys (Macaca mulatta) on 0.1 mg/kg/day peroral dose after 7 days, n=3; assay type: functional; conditions: route oral
Mus musculus [23] = assay: Number of cures out of five mice (Mus musculus) infected with Plasmodium berghei at 10 mg/kg(X 1) subcutaneous administration
Plasmodium cynomolgi [24] = assay: Suppressive failures in sporozoite-induced Plasmodium cynomolgi infected Rhesus monkeys (Macaca mulatta) on 0.875 mg/kg/day peroral dose after 1 day; assay type: functional; conditions: route oral
Summary of the method: (§2)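 Single oral dose (×1) in P. cynomolgi-infected rhesus monkeys, given alone or with chloroquine phosphate at 5 mg/kg of salt (×7). Drug was given in salt form but dose calculated as free base. Each animal scored as cure (C), suppressive failure (SF, blood not cleared) or relapse (R, tissues not cleared).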

Plasmodium cynomolgi [25] = assay: Cures in sporozoite-induced Plasmodium cynomolgi infected Rhesus monkeys (Macaca mulatta) on 7 mg/kg/day peroral dose after 1 day; assay type: functional; conditions: route oral; summary of the method: as §2
Plasmodium cynomolgi [26] = assay: Relapses in sporozoite-induced Plasmodium cynomolgi infected Rhesus monkeys (Macaca mulatta) on 0.875 mg/kg/day peroral dose after 1 day; assay type: functional; conditions: route oral; summary of the method: as §2
Plasmodium cynomolgi [27] = assay: Cures in sporozoite-induced Plasmodium cynomolgi infected Rhesus monkeys (Macaca mulatta) on peroral 14 mg/kg/day (x 1) dose; assay type: functional; conditions: route oral; summary of the method: as §2
Mus musculus [28] = assay: Number of mice (Mus musculus) found toxic when infected with Plasmodium berghei at 640 mg/kg(X 1) subcutaneous administration
Mus musculus [29] = assay: Mean survival time of mice (Mus musculus) infected with Plasmodium berghei at 5 mg/kg(X 1)subcutaneous administration
Plasmodium cynomolgi [30] = assay: Cures in sporozoite-induced Plasmodium cynomolgi infected Rhesus monkeys (Macaca mulatta) on 3.5 mg/kg/day peroral dose after 1 day; assay type: functional; conditions: route oral; summary of the method: as §2
Plasmodium cynomolgi [31] = assay: Suppressive failures in sporozoite-induced Plasmodium cynomolgi infected Rhesus monkeys (Macaca mulatta) on 1.75 mg/kg/day peroral dose after 1 day; assay type: functional; conditions: route oral; summary of the method: as §2
Plasmodium cynomolgi [32] = assay: Relapses in sporozoite-induced Plasmodium cynomolgi infected Rhesus monkeys (Macaca mulatta) on 0.4375 mg/kg/day peroral dose after 1 day; assay type: functional; conditions: route oral; summary of the method: as §2
Plasmodium cynomolgi [33] = assay: Suppressive failures in sporozoite-induced Plasmodium cynomolgi infected Rhesus monkeys (Macaca mulatta) on 3.5 mg/kg/day peroral dose after 1 day; assay type: functional; conditions: route oral; summary of the method: as §2
Mus musculus [34] = assay: Number of animals found toxic out of five mice (Mus musculus) infected with Plasmodium berghei at 640 mg/kg(X 1) subcutaneous administration; remark: listed apart in the source
Mus musculus [35] = assay: Number of animals found toxic out of five mice (Mus musculus) infected with Plasmodium berghei at 320 mg/kg(X 1)subcutaneous administration
Mus musculus [36] = assay: Suppressive antimalarial activity against Plasmodium berghei in Rane mice (Mus musculus) test (five mice (Mus musculus)) at a dose of 5 mg/kg(X 1)A-active; assay type: functional; summary of the method: as §1
Mus musculus [37] = assay: Number of cures out of five mice (Mus musculus) infected with Plasmodium berghei at 5 mg/kg(X 1) subcutaneous administration
Plasmodium cynomolgi [38] = assay: Radical curative activity in sporozoite-induced Plasmodium cynomolgi infected Rhesus monkeys (Macaca mulatta) after 3.5 mg/kg/day (x1) oral dose; assay type: functional; summary of the method: as §2
Plasmodium cynomolgi [39] = assay: Radical curative activity in sporozoite-induced Plasmodium cynomolgi infected Rhesus monkeys (Macaca mulatta) on 1.75 mg/kg/day oral dose after 1 day; assay type: functional; summary of the method: as §2
Plasmodium cynomolgi [40] = assay: Radical curative activity in sporozoite-induced Plasmodium cynomolgi infected Rhesus monkeys (Macaca mulatta) on 14 mg/kg/day peroral dose after 1 day; assay type: functional; conditions: route oral; summary of the method: as §2
Plasmodium cynomolgi [41] = assay: Radical curative activity in sporozoite-induced Plasmodium cynomolgi infected Rhesus monkeys (Macaca mulatta) on 7 mg/kg/day peroral dose after 1 day; assay type: functional; conditions: route oral; summary of the method: as §2

Row | Compound | Cures (Plasmodium cynomolgi [1]) | Cures (Mus musculus [2]) | Cures (Mus musculus [3]) | Cures (Mus musculus [5]) | Cures (Mus musculus [7]) | Cures (Mus musculus [8]) | Cures (Plasmodium cynomolgi [9]) | Molar primaquine Index [12] | Cures (Mus musculus [13]) | Toxic animals (out of 5) (Mus musculus [6]) | Cures (Mus musculus [17]) | Cures (Plasmodium cynomolgi [22]) | Cures (Mus musculus [23]) | also measured
1 | COc1ccc(Oc2c(OC)cc(NC(C)CCCN)c3nccc(C)c23)cc1.O=P(O)(O)O (stereo not given) | 2 | 5 | 5 | 5 | 1 | 2 | 3 | 4.3 | 5 | – | – | – | – | MST (Mus musculus [4]): 5.9; Cures (Mus musculus [6]): 0; MST (Mus musculus [10]): 5.5; Cures (Plasmodium cynomolgi [11]): 0
2 | COc1cc(NC(C)CCCN)c2ncccc2c1.O=P(O)(O)O.O=P(O)(O)O (stereo not given) [PRIMAQUINE PHOSPHATE] | 0 | – | – | – | – | – | – | – | – | 5 | 5 | – | – | MST (Mus musculus [14]): 9.4; MST (Mus musculus [15]): 10.8; Cures (Plasmodium cynomolgi [16]): 1; MST (Mus musculus [18]): 5; MST (Mus musculus [19]): 4; Cures (Mus musculus [20]): 2; Cures (Plasmodium cynomolgi [21]): 6
3 | COc1cc(NC(C)CCCN)c2ncccc2c1 (stereo not given) | – | – | – | – | – | – | – | 1 | – | – | – | – | – | –
4 | COc1cc(NC(C)CCCN)c2nccc(C)c2c1Oc1ccc(Cl)cc1Cl.O=P(O)(O)O (stereo not given) | 1 | 5 | 5 | 5 | 5 | 3 | 3 | 1.3 | 4 | 1 | 2 | 0 | 1 | MST (Mus musculus [10]): 5
5 | COc1cc(NC(C)CCCN)c2nccc(C)c2c1Oc1cccc(C(F)(F)F)c1.O=C(O)CCC(=O)O (stereo not given) | 2 | 5 | 5 | 5 | 5 | 1 | – | 4.8 | 5 | – | – | – | 2 | Suppressive failures (Plasmodium cynomolgi [24]): 3; Cures (Plasmodium cynomolgi [25]): 2; Relapses (Plasmodium cynomolgi [26]): 1; Cures (Plasmodium cynomolgi [27]): 1; Cures (Mus musculus [28]): 4; MST (Mus musculus [29]): 6.9; Cures (Plasmodium cynomolgi [30]): 1; Cures (Plasmodium cynomolgi [16]): 2; Suppressive failures (Plasmodium cynomolgi [31]): 4; Cures (Plasmodium cynomolgi [11]): 0; Relapses (Plasmodium cynomolgi [32]): 4; Suppressive failures (Plasmodium cynomolgi [33]): 1
6 | COc1cc(NC(C)CCCN)c2nccc(C)c2c1Oc1ccc(F)cc1.O=P(O)(O)O (stereo not given) | 2 | 5 | 5 | 5 | 4 | 3 | 3 | 4.2 | 4 | – | – | 0 | 3 | Cures (Mus musculus [34]): 2; Cures (Mus musculus [35]): 1; MST (Mus musculus [36]): 7
7 | COc1cc(NC(C)CCCN)c2nccc(C)c2c1Oc1ccc(Cl)c(Cl)c1.O=P(O)(O)O (stereo not given) | 1 | 5 | 5 | 5 | 5 | 5 | 3 | 1.3 | 5 | – | – | 0 | 5 | Cures (Mus musculus [37]): 4
8 | COc1cc(NC(C)CCCN)c2ncccc2c1 (stereo not given) [PRIMAQUINE] | – | – | – | – | – | – | – | – | – | 5 | 5 | – | – | Cures (Plasmodium cynomolgi [38]): 2; Cures (Plasmodium cynomolgi [39]): 2; MST (Mus musculus [14]): 6.4; MST (Mus musculus [15]): 7; Cures (Plasmodium cynomolgi [40]): 2; MST (Mus musculus [18]): 4.2; MST (Mus musculus [19]): 2.2; Cures (Plasmodium cynomolgi [41]): 1
